Key:
MGC-803 = experiment: Antiproliferative activity against human MGC803 cells after 48 hrs by MTT assay; format: functional, cell-based; details: MGC-803, 48 h
In short: (§1)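 Cells seeded at 5×10⁴ per well, left 12 h, then exposed to serial dilutions (final 0, 5.0, 10.0, 20.0, 40.0, 80.0, 100.0 µM) for 48 h. MTT (5.0 mg/mL stock, 10 µL) added for 4 h, formazan dissolved in DMSO, absorbance read at 490 nm. Inhibition = (1−A_treatment/A_control)×100%; IC50 is the concentration giving 50% growth inhibition. Triplicate wells, at least three independent experiments, mean ± SD.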

[1] = biological target: T1, DNA topoisomerase 1 (Homo sapiens) (UniProt P11387); experiment: Inhibition of human recombinant topoisomerase-1 assessed as decrease in relaxation of supercoiled DNA pBR322 at 100 uM after 30 mins by ethidium bromide staining-based agarose gel electrophoresis relative to control
T1 sequence (whole entry): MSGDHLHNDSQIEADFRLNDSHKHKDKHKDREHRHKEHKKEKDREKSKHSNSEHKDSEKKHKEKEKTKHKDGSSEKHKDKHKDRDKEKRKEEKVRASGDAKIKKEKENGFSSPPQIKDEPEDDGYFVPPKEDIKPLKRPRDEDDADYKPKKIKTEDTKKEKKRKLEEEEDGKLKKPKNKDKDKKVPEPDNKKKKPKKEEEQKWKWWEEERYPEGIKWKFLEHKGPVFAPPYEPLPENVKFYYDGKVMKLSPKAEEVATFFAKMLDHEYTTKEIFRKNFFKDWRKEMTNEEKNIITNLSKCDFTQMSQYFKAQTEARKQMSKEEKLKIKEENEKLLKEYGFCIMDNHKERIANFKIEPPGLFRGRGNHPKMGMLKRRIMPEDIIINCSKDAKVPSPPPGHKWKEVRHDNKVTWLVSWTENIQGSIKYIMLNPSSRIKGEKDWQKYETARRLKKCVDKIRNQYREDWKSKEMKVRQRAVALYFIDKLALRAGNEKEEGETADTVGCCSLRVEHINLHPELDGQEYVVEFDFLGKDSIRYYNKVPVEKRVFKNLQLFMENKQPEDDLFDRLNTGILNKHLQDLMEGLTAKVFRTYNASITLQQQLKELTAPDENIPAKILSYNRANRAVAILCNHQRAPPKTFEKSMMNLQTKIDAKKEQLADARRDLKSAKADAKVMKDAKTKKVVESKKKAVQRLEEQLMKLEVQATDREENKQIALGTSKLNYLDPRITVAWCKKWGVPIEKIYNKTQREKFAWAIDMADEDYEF
In short: (§2)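 Relaxation of 500 ng supercoiled pBR322 by 1 unit human topoisomerase I or IIα in reaction buffer, with or without compound (100 µM; 20 µM for selected compounds). Incubated 37 °C for 30 min, stopped with 0.77% SDS/77 mM EDTA. Products run on 1% agarose in TBE at 83 V for 60 min, stained 30 min in ethidium bromide (0.5 µg/mL), imaged under UV; percent inhibition recorded.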

MCF7 = experiment: Antiproliferative activity against human MCF7 cells after 48 hrs by MTT assay; format: functional, cell-based; details: MCF7, 48 h; in short: as §1
HeLa = experiment: Antiproliferative activity against human HeLa cells after 48 hrs by MTT assay; format: functional, cell-based; in short: as §1
[2] = biological target: T2, DNA topoisomerase 2-alpha (Homo sapiens, UniProt P11388); experiment: Inhibition of human recombinant topoisomerase-2alpha expressed in Escherichia coli assessed as decrease in relaxation of supercoiled DNA pBR322 at 100 uM after 30 mins by ethidium bromide staining-based agarose gel electrophoresis relative to control; in short: as §2
A549 = experiment: Antiproliferative activity against human A549 cells after 48 hrs by MTT assay; format: functional, cell-based; details: A549, 48 h; in short: as §1
[3] = biological target: T1, DNA topoisomerase 1 (Homo sapiens); experiment: Inhibition of human recombinant topoisomerase-1 assessed as decrease in relaxation of supercoiled DNA pBR322 at 20 uM after 30 mins by ethidium bromide staining-based agarose gel electrophoresis relative to control; in short: as §2
[4] = biological target: T2, DNA topoisomerase 2-alpha; experiment: Inhibition of human recombinant topoisomerase-2alpha expressed in Escherichia coli assessed as decrease in relaxation of supercoiled DNA pBR322 at 20 uM after 30 mins by ethidium bromide staining-based agarose gel electrophoresis relative to control; in short: as §2
[5] = biological target: T2, DNA topoisomerase 2-alpha; experiment: Inhibition of human recombinant topoisomerase-2alpha expressed in Escherichia coli assessed as decrease in relaxation of supercoiled DNA pBR322 after 30 mins by ethidium bromide staining-based agarose gel electrophoresis; in short: as §2

T2 sequence (P11388 whole entry): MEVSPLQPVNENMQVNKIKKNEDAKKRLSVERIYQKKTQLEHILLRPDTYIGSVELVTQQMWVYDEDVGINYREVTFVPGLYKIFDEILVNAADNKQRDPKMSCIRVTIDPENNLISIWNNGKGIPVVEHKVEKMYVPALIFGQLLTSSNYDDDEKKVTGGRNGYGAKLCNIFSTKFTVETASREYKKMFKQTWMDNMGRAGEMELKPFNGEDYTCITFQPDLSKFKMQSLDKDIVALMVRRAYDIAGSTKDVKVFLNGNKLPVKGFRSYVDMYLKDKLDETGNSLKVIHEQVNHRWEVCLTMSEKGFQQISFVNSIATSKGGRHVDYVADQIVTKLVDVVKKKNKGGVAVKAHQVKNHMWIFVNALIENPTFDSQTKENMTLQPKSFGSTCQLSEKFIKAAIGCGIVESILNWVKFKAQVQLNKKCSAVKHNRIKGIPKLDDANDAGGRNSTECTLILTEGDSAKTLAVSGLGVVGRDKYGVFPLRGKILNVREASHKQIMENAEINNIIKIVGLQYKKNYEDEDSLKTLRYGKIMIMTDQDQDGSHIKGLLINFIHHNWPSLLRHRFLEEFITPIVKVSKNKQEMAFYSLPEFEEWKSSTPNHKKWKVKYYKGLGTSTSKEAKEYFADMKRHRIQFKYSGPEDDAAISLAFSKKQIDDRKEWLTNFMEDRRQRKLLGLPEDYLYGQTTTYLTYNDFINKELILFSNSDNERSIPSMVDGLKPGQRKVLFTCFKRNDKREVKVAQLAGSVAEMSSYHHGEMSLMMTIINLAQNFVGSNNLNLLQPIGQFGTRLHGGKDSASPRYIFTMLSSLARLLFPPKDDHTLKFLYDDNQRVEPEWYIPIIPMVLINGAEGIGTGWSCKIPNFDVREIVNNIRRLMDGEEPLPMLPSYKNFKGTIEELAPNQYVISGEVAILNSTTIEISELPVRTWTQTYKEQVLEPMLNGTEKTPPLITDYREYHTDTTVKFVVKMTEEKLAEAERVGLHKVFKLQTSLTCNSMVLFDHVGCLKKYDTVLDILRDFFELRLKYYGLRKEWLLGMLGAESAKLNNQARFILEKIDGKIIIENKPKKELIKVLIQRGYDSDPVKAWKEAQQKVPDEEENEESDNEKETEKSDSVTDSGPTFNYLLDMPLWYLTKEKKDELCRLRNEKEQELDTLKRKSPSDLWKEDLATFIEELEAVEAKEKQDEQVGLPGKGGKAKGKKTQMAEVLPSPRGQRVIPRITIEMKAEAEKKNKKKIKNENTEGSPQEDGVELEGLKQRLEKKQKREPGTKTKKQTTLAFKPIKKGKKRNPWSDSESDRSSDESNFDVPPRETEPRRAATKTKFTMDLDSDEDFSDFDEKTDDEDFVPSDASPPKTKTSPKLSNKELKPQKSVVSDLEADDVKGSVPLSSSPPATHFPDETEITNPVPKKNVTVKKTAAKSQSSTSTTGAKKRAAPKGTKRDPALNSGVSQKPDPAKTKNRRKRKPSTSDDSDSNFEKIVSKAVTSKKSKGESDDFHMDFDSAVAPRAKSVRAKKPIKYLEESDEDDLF

Row | IC50 (MGC-803) [µM] | inhibition [1] [%] | IC50 (MCF7) [µM] | IC50 (HeLa) [µM] | inhibition [2] [%] | IC50 (A549) [µM] | inhibition [3] [%] | inhibition [4] [%] | IC50 [5] [µM] | SMILES
1 | 38.4 | -0 | 36.2 | 22.6 | 3.2 | 42.4 | – | – | – | O=C(N[C@@H](Cc1ccccc1)C(=O)N[C@H](COC(=O)c1ccc(Cl)cc1)Cc1ccccc1)OCc1ccccc1
2 | 42.3 | 20.2 | 27.9 | 39.6 | 84.6 | 47.6 | -0 | 49.8 | – | COc1ccc(C(=O)OC[C@H](Cc2ccccc2)NC(=O)[C@H](CC(=O)OCc2ccccc2)NC(=O)OCc2ccccc2)cc1OC
3 | 43.1 | -0 | 43 | > 50 | 4.1 | > 50 | – | – | – | O=C(N[C@@H](Cc1ccccc1)C(=O)N[C@H](COC(=O)c1ccccc1Cl)Cc1ccccc1)OCc1ccccc1
4 | > 50 | 15 | 47.1 | > 50 | 6.7 | > 50 | -0 | – | – | CC(=O)OC[C@H](Cc1ccccc1)NC(=O)[C@H](CC(=O)OCc1ccccc1)NC(=O)OCc1ccccc1
5 | > 50 | -0 | > 50 | > 50 | 41.4 | > 50 | – | – | – | O=C(C[C@H](NC(=O)OCc1ccccc1)C(=O)N[C@H](COC(=O)c1ccccc1Cl)Cc1ccccc1)OCc1ccccc1
6 | > 50 | -0 | > 50 | > 50 | 86.1 | > 50 | – | 45.6 | – | CCC(=O)OC[C@H](Cc1ccccc1)NC(=O)[C@H](Cc1ccccc1)NC(=O)OCc1ccccc1
7 | > 50 | -0 | 41.7 | 44.7 | 28.2 | > 50 | – | – | – | Cc1ccccc1C(=O)OC[C@H](Cc1ccccc1)NC(=O)[C@H](CC(=O)OCc1ccccc1)NC(=O)OCc1ccccc1
8 | – | – | – | – | – | – | – | – | 27 | O=C(O)C[C@H](NC(=O)OCc1ccccc1)C(=O)O
9 | 38.7 | 29.5 | 41.1 | 30.2 | 75.7 | 48.8 | -0 | 25.6 | – | O=C(N[C@@H](Cc1ccccc1)C(=O)N[C@H](COC(=O)c1ccccc1)Cc1ccccc1)OCc1ccccc1
10 | > 50 | 45.2 | 40.6 | 49.9 | 63.8 | > 50 | -0 | 19.7 | – | CCC(=O)OC[C@H](Cc1ccccc1)NC(=O)[C@H](CC(=O)OCc1ccccc1)NC(=O)OCc1ccccc1
11 | 40.3 | 5.4 | 41.5 | 34.5 | 83.2 | > 50 | – | 28.1 | – | COc1ccc(C(=O)OC[C@H](Cc2ccccc2)NC(=O)[C@H](Cc2ccccc2)NC(=O)OCc2ccccc2)cc1OC
12 | 28.1 | 9.5 | 22.1 | 17.6 | 92.9 | 29.9 | – | 51.2 | – | O=C(C[C@H](NC(=O)OCc1ccccc1)C(=O)N[C@H](COC(=O)c1ccc(Cl)cc1)Cc1ccccc1)OCc1ccccc1
13 | 42.8 | 7.3 | 39.2 | 39.4 | 62.8 | > 50 | – | 42.1 | – | Cc1ccccc1C(=O)OC[C@H](Cc1ccccc1)NC(=O)[C@H](Cc1ccccc1)NC(=O)OCc1ccccc1
14 | 32.5 | -0 | 40 | 27.9 | 68.4 | 46 | – | 20.1 | – | O=C(C[C@H](NC(=O)OCc1ccccc1)C(=O)N[C@H](COC(=O)c1ccccc1)Cc1ccccc1)OCc1ccccc1
15 | 20.9 | – | 24 | 15.9 | – | 19.8 | – | – | – | COc1cc([C@@H]2c3cc4c(cc3[C@@H](O[C@@H]3O[C@@H]5CO[C@@H](C)O[C@H]5[C@H](O)[C@H]3O)[C@H]3COC(=O)[C@H]23)OCO4)cc(OC)c1O [ETOPOSIDE]

Row | SMILES | IC50 (MGC-803) [µM] | inhibition [1] [%] | IC50 (MCF7) [µM] | IC50 (HeLa) [µM] | inhibition [2] [%] | IC50 (A549) [µM] | inhibition [3] [%] | inhibition [4] [%] | IC50 [5] [µM]
16 | CC[C@@]1(O)C(=O)OCc2c1cc1n(c2=O)Cc2cc3ccccc3nc2-1 [CAMPTOTHECIN] | 9.45 | – | 28.7 | 10.1 | – | 13.6 | – | – | –

Source: ChEMBL document CHEMBL4033671, “Synthesis and biological evaluation of N-(carbobenzyloxy)-l-phenylalanine and N-(carbobenzyloxy)-l-aspartic acid-β-benzyl ester derivatives as potent topoisomerase IIα inhibitors” (Bioorg Med Chem, 2017)
